This note sets out measurements from ChEMBL document CHEMBL1141572, “N-substituted 3-acetyltetramic acid derivatives as antibacterial agents” (J Med Chem, 2008).

≈ marks a conversion by molar mass, not a printed value. Where only a bound is given, the exact number is not on record here.

The test system of assay [1] is Mycobacterium tuberculosis. Briefly: Antimycobacterial activity against Mycobacterium tuberculosis H37Rv after 7 days by micro-broth dilution method. It counts as functional. The following applies: 168 h. For orientation: Broth dilution looks for growth in wells or tubes with falling amounts of substance.
The test system of another assay is Streptococcus pneumoniae. Briefly: Antibacterial activity against Streptococcus pneumoniae DAW30 by micro-broth dilution method. The assay is classed as functional.
The next assay relates to Bacillus subtilis. Briefly: Antibacterial activity against Bacillus subtilis ATCC 23857 by microbroth dilution method. The assay is classed as functional.
Assay [2] relates to Staphylococcus aureus. Kind of assay: Antibacterial activity against methicillin-resistant Staphylococcus aureus ATCC 33591 by micro-broth dilution method. It counts as functional.
The subject of the next assay is Streptococcus pyogenes. Briefly: Antibacterial activity against Streptococcus pyogenes ATCC 700294 by micro-broth dilution method. It counts as functional.
The test system of a further assay is Escherichia coli. Kind of assay: Antibacterial activity against Escherichia coli by micro-broth dilution method. The assay is classed as functional.
The nature of assay [3]: Selectivity index, ratio of IC50 for african green monkey Vero cells to MIC for methicillin- sensitive Staphylococcus aureus 8325 ATCC 35556. It counts as functional. An outline of the steps:
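Selectivity index is calculated as the Vero cell cytotoxic IC50 divided by the MIC against the wild-type, drug-sensitive, methicillin-sensitive S. aureus 8325 (ATCC 35556).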

Assay [4] relates to Staphylococcus aureus. Kind of assay: Antibacterial activity against methicillin-sensitive Staphylococcus aureus 8325 ATCC 35556 by micro-broth dilution method. It counts as functional.
For the next assay, the system named is Cutibacterium acnes. Briefly: Antibacterial activity against Propionibacterium acnes ATCC 6919 by micro-broth dilution method. The assay is classed as functional.
The subject of another assay is Bacillus anthracis. Kind of assay: Antibacterial activity against Bacillus anthracis Sterne 34F2 by micro-broth dilution method. The assay is classed as functional.
A further assay has as its system Enterococcus faecalis. Briefly: Antibacterial activity against Enterococcus faecalis ATCC 33186 by microbroth dilution method. It counts as functional.
A further assay relates to Pseudomonas aeruginosa. Briefly: Antibacterial activity against Pseudomonas aeruginosa by micro-broth dilution method. It counts as functional.
A further assay has as its system Vero. Briefly: Cytotoxicity against african green monkey Vero cells after 72 hrs by MTT proliferation assay. The settings on record: Chlorocebus sabaeus. It counts as cell-based. In short, it runs like this: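 IC50 is taken as the concentration that lowers Vero kidney cell viability by 50%.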
A general note: Tetrazolium dyes change colour on reduction, which living cells bring about.

For the compound `C/C(O)=C1\C(=O)[C@H](CC(C)C)N(CC2=CCC3CC2C3(C)C)C1=O` (stereo not given in full), the minimal inhibitory concentration (MIC) (as a rule, the smallest concentration in the dilution series that meets the test's criterion for growth inhibition) is 100 µg/mL (≈ 302 µM) in assay [1]; 50 µg/mL (≈ 151 µM) against Streptococcus pneumoniae; 1.6 µg/mL (≈ 4.83 µM) in the assay with Bacillus subtilis; 1.6 µg/mL (≈ 4.83 µM) against Staphylococcus aureus [2]; 25 µg/mL (≈ 75.4 µM) in the assay with Streptococcus pyogenes; over 200 µg/mL against Escherichia coli. The MIC against Staphylococcus aureus [4] was 1.6 µg/mL (≈ 4.83 µM); with Cutibacterium acnes it was 0.8 µg/mL (≈ 2.41 µM); with Bacillus anthracis it was 0.8 µg/mL (≈ 2.41 µM); against Enterococcus faecalis it was 1.6 µg/mL (≈ 4.83 µM); against Pseudomonas aeruginosa, over 200 µg/mL. Moreover, in assay [3], the Ratio is recorded as 22.1. Also, inhibition with Vero was half-maximal at 35.4 µg/mL (≈ 107 µM) (IC50).

As to `CCCCCCCCCCN1C(=O)/C(=C(/C)O)C(=O)[C@@H]1Cc1ccccc1`, the MIC in assay [1] was 50 µg/mL (≈ 135 µM); in the assay with Streptococcus pneumoniae, 12.5 µg/mL (≈ 33.6 µM); in the assay with Bacillus subtilis it was 0.4 µg/mL (≈ 1.08 µM); in the assay on Staphylococcus aureus [2] it was 0.8 µg/mL (≈ 2.15 µM); against Streptococcus pyogenes, 50 µg/mL (≈ 135 µM); in the assay with Escherichia coli, over 200 µg/mL. Further, the minimal inhibitory concentration (MIC) was 0.2 µg/mL (≈ 0.538 µM) against Staphylococcus aureus [4]; 0.4 µg/mL (≈ 1.08 µM) in the assay with Cutibacterium acnes; 0.2 µg/mL (≈ 0.538 µM) against Bacillus anthracis; 0.8 µg/mL (≈ 2.15 µM) in the assay on Enterococcus faecalis; over 200 µg/mL in the assay with Pseudomonas aeruginosa. The Ratio in assay [3] turned out to be 105.5. The half-inhibitory concentration (IC50) (usually the point on the concentration scale where inhibition reaches its midpoint) with Vero was 21.1 µg/mL (≈ 56.8 µM).

With `C/C(O)=C1\C(=O)[C@@H](Cc2ccccc2)N(Cc2ccccc2)C1=O`, the MIC in assay [1] was over 200 µg/mL; with Streptococcus pneumoniae, 50 µg/mL (≈ 156 µM); against Bacillus subtilis it was 25 µg/mL (≈ 77.8 µM); in the assay with Staphylococcus aureus [2] it was 25 µg/mL (≈ 77.8 µM); in the assay with Streptococcus pyogenes it was 200 µg/mL (≈ 622 µM); in the assay on Escherichia coli, over 200 µg/mL. In addition, the MIC with Staphylococcus aureus [4] was 25 µg/mL (≈ 77.8 µM); against Cutibacterium acnes, 25 µg/mL (≈ 77.8 µM); with Bacillus anthracis, 25 µg/mL (≈ 77.8 µM); in the assay with Enterococcus faecalis, 100 µg/mL (≈ 311 µM); with Pseudomonas aeruginosa it was over 200 µg/mL. Also, the Ratio in assay [3] was found to be 3.2. Besides, 80.6 µg/mL (≈ 251 µM) corresponded to half-maximal inhibition in the assay with Vero (IC50).

As for `C/C(O)=C1\C(=O)[C@H](Cc2ccccc2)N(Cc2ccccc2)C1=O`, the MIC was over 200 µg/mL in assay [1]; 100 µg/mL (≈ 311 µM) in the assay on Streptococcus pneumoniae; 25 µg/mL (≈ 77.8 µM) in the assay with Bacillus subtilis; 25 µg/mL (≈ 77.8 µM) in the assay on Staphylococcus aureus [2]; over 200 µg/mL against Streptococcus pyogenes; over 200 µg/mL in the assay with Escherichia coli. Besides, the MIC is 12.5 µg/mL (≈ 38.9 µM) against Staphylococcus aureus [4]; 12.5 µg/mL (≈ 38.9 µM) in the assay on Cutibacterium acnes; 25 µg/mL (≈ 77.8 µM) against Bacillus anthracis; 100 µg/mL (≈ 311 µM) in the assay with Enterococcus faecalis; over 200 µg/mL in the assay with Pseudomonas aeruginosa. Besides, the Ratio in assay [3] is given as 6.1. It took 75.7 µg/mL (≈ 236 µM) to reach half-maximal inhibition in the assay on Vero (IC50).

Consider `C/C(O)=C1\C(=O)[C@H](CC(C)C)N(Cc2ccc(-c3ccccc3)cc2)C1=O`, for which the MIC in [1] was 50 µg/mL (≈ 138 µM); in the assay on Streptococcus pneumoniae, 12.5 µg/mL (≈ 34.4 µM); against Bacillus subtilis, 0.4 µg/mL (≈ 1.1 µM); against Staphylococcus aureus [2] it was 0.8 µg/mL (≈ 2.2 µM); in the assay with Streptococcus pyogenes, 25 µg/mL (≈ 68.8 µM); against Escherichia coli, over 200 µg/mL. Also, the MIC in the assay with Staphylococcus aureus [4] is 0.2 µg/mL (≈ 0.55 µM); in the assay on Cutibacterium acnes, 0.2 µg/mL (≈ 0.55 µM); with Bacillus anthracis it was 0.4 µg/mL (≈ 1.1 µM); with Enterococcus faecalis, 0.8 µg/mL (≈ 2.2 µM); with Pseudomonas aeruginosa it was over 200 µg/mL. The Ratio in [3] came out at 98.5. Moreover, in the assay on Vero, the IC50 stood at 19.7 µg/mL (≈ 54.2 µM).
